Data: ChEMBL document CHEMBL1649384, “Synthesis and antiproliferative activity of novel symmetrical alkylthio- and alkylseleno-imidocarbamates” (Eur J Med Chem, 2011)

Legend:
[1] = tested on: MCF7; experiment: Cytotoxicity against human MCF7 cells after 72 hrs by MTT assay; type: functional; details: MCF7, 72 h
How it was run: (§1)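 Cells seeded per well: Hep-G2 1×10⁴, HT-29 4×10³, K-562 4×10³, MCF-7 1.2×10⁴, MCF-10A 7×10³, PC-3 2×10³. MCF-10A were grown in supplemented MEBM at 37 °C, 5% CO₂. Five concentrations were tested between 0.01 and 100, with 72 h exposure. Formazan was read by A590. GI₅₀ was taken relative to untreated controls, from at least three independent experiments.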

[2] = tested on: HT-29; experiment: Cytotoxicity against human HT-29 cells after 72 hrs by MTT assay; type: functional; details: HT-29, 72 h; for CC50: read-out: LC50 (the source's name); how it was run: as §1
[3] = tested on: K562; experiment: Cytotoxicity against human K562 cells after 72 hrs by MTT assay; type: functional; details: K562, 72 h; for CC50: read-out: LC50 (the source's name); how it was run: as §1
[4] = tested on: HepG2; experiment: Cytotoxicity against human HepG2 cells after 72 hrs by MTT assay; type: functional; details: HepG2, 72 h; for CC50: read-out: LC50 (the source's name); how it was run: as §1
[5] = tested on: PC-3; experiment: Cytotoxicity against human PC3 cells after 72 hrs by MTT assay; type: functional; details: PC-3, 72 h; for CC50: read-out: LC50 (the source's name); how it was run: as §1
[6] = Cytotoxicity against human MCF10A cells after 72 hrs by MTT assay; type: cell-based, MCF-10A; details: for GI50 at 72 h: MCF10A cells; for LC50 / TGI: mcf-10a, 72 h; how it was run: as §1

## C[Se]/C(=N\C(=O)c1cc2ccccc2s1)NC(=O)c1cc2ccccc2s1
[1]
  GI50: 5.07 µM
  LC50: 80.6 µM
  TGI: 32.7 µM
[2]
  GI50: 5.62 µM
  TGI: > 100 µM
  CC50: > 100 µM
[3]
  GI50: 32.4 µM
  TGI: 61 µM
  CC50: 89.5 µM
[4]
  GI50: 9.59 µM
  TGI: 41 µM
  CC50: 73.3 µM
[5]
  GI50: 37.2 µM
  TGI: 65.6 µM
  CC50: 94 µM
[6]
  GI50 at 72 h: 0.49 µM
  LC50: 73.21 µM
  TGI: 34.65 µM

## C[Se]/C(=N\C(=O)c1ccc2c(c1)OCO2)NC(=O)c1ccc2c(c1)OCO2
[1]
  GI50: 0.99 µM
  LC50: > 100 µM
  TGI: 52.8 µM
[2]
  GI50: 0.53 µM
  TGI: > 100 µM
  CC50: > 100 µM
[3]
  GI50: 9.23 µM
  TGI: 46.3 µM
  CC50: 85.2 µM
[4]
  GI50: 5.84 µM
  TGI: 23.6 µM
  CC50: 73.1 µM
[5]
  GI50: 4.24 µM
  TGI: 36.8 µM
  CC50: > 100 µM
[6]
  GI50 at 72 h: 5.58 µM
  LC50: > 100 µM
  TGI: 45.97 µM

## O=C(/N=C(/NC(=O)c1ccno1)[Se]Cc1ccccc1)c1ccno1
[1]
  GI50: 7.8 µM
  LC50: > 100 µM
  TGI: > 100 µM
[2]
  GI50: 6.82 µM
  TGI: > 100 µM
  CC50: > 100 µM
[3]
  GI50: 20 µM
  TGI: 57.3 µM
  CC50: 94.7 µM
[4]
  GI50: 9.12 µM
  TGI: 58.9 µM
  CC50: > 100 µM
[5]
  GI50: 53.1 µM
  TGI: > 100 µM
  CC50: > 100 µM
[6]
  GI50 at 72 h: 7.8 µM
  LC50: > 100 µM
  TGI: > 100 µM

## C[Se]/C(=N\C(=O)c1c2ccccc2nc2ccccc12)NC(=O)c1c2ccccc2nc2ccccc12
[1]
  GI50: 73.9 µM
  LC50: > 100 µM
  TGI: > 100 µM
[2]
  GI50: 7.63 µM
  TGI: > 100 µM
  CC50: > 100 µM
[3]
  GI50: 27.2 µM
  TGI: 61 µM
  CC50: 94.8 µM
[4]
  GI50: 22.3 µM
  TGI: 52.4 µM
  CC50: 82.5 µM
[5]
  GI50: 41.3 µM
  TGI: 80.1 µM
  CC50: > 100 µM
[6]
  GI50 at 72 h: 18.2 µM
  LC50: 88.31 µM
  TGI: 53.28 µM

## O=C(/N=C(/NC(=O)c1csc([N+](=O)[O-])c1)[Se]Cc1ccccc1)c1csc([N+](=O)[O-])c1
[1]
  GI50: 24.4 µM
  LC50: 83.8 µM
  TGI: 54.1 µM
[2]
  GI50: 9.25 µM
  TGI: > 100 µM
  CC50: > 100 µM
[3]
  GI50: 23.5 µM
  TGI: 55.8 µM
  CC50: 88.2 µM
[4]
  GI50: 34.1 µM
  TGI: 62.8 µM
  CC50: 91.6 µM
[5]
  GI50: 35.9 µM
  TGI: 69.2 µM
  CC50: > 100 µM
[6]
  GI50 at 72 h: 24.4 µM
  LC50: 83.76 µM
  TGI: 54.1 µM

## CS/C(=N\C(=O)c1cc2ccccc2s1)NC(=O)c1cc2ccccc2s1
[1]
  GI50: 9.51 µM
  LC50: 78.5 µM
  TGI: 43.4 µM
[2]
  GI50: 16.8 µM
  TGI: 88.2 µM
  CC50: 88.2 µM
[3]
  GI50: 34.7 µM
  TGI: 66.6 µM
  CC50: 98.6 µM
[4]
  GI50: 15.8 µM
  TGI: 53 µM
  CC50: 75.8 µM
[5]
  GI50: 8.58 µM
  TGI: 39.4 µM
  CC50: 72.5 µM
[6]
  GI50 at 72 h: 0.02 µM
  LC50: 54.56 µM
  TGI: 5.6 µM

## CS/C(=N\C(=O)c1c2ccccc2nc2ccccc12)NC(=O)c1c2ccccc2nc2ccccc12
[1]
  GI50: 27.7 µM
  LC50: > 100 µM
  TGI: > 100 µM
[2]
  GI50: 69.2 µM
  TGI: > 100 µM
  CC50: > 100 µM
[3]
  GI50: 45 µM
  TGI: 76 µM
  CC50: > 100 µM
[4]
  GI50: 90.2 µM
  TGI: > 100 µM
  CC50: > 100 µM
[5]
  GI50: 51.1 µM
  TGI: 87.3 µM
  CC50: > 100 µM
[6]
  GI50 at 72 h: 1 µM
  LC50: > 100 µM
  TGI: > 100 µM

## O=C(/N=C(/NC(=O)c1ccc2c(c1)OCO2)[Se]Cc1ccccc1)c1ccc2c(c1)OCO2
[1]
  GI50: 55.3 µM
  LC50: > 100 µM
  TGI: > 100 µM
[2]
  GI50: 57.3 µM
  TGI: > 100 µM
  CC50: > 100 µM
[3]
  GI50: 97.8 µM
  TGI: > 100 µM
  CC50: > 100 µM
[4]
  GI50: > 100 µM
  TGI: > 100 µM
  CC50: > 100 µM
[5]
  GI50: > 100 µM
  TGI: > 100 µM
  CC50: > 100 µM
[6]
  GI50 at 72 h: 55.3 µM
  LC50: > 100 µM
  TGI: > 100 µM

## CS/C(=N\C(=O)c1cc(-c2ccccc2)nc2ccccc12)NC(=O)c1cc(-c2ccccc2)nc2ccccc12
[1]
  GI50: 43.1 µM
  LC50: > 100 µM
  TGI: 87.7 µM
[2]
  GI50: 23.7 µM
  TGI: > 100 µM
  CC50: > 100 µM
[3]
  GI50: 34.4 µM
  TGI: > 100 µM
  CC50: > 100 µM
[4]
  GI50: 6.24 µM
  TGI: 48.1 µM
  CC50: > 100 µM
[5]
  GI50: 7.48 µM
  TGI: > 100 µM
  CC50: > 100 µM
[6]
  GI50 at 72 h: 0.04 µM
  LC50: 48.81 µM
  TGI: 0.54 µM

## COc1cccc2c1C(=O)c1c(O)c3c(c(O)c1C2=O)C[C@@](O)(C(=O)CO)C[C@@H]3O[C@H]1C[C@H](N)[C@H](O)[C@H](C)O1 [DOXORUBICIN]
[1]
  GI50: 0.02 µM
  TGI: 5.01 µM
[2]
  GI50: 0.2 µM
  TGI: 25.4 µM
  CC50: 25.4 µM
[3]
  GI50: 0.1 µM
  TGI: 5.01 µM
  CC50: 19.9 µM
[5]
  GI50: 0.25 µM
  TGI: 3.16 µM
  CC50: 19.9 µM

## COc1cc([C@@H]2c3cc4c(cc3[C@@H](O[C@@H]3O[C@@H]5CO[C@@H](C)O[C@H]5[C@H](O)[C@H]3O)[C@H]3COC(=O)[C@H]23)OCO4)cc(OC)c1O [ETOPOSIDE]
[1]
  GI50: 19.9 µM
  TGI: > 100 µM
[2]
  GI50: 31.6 µM
  TGI: > 100 µM
  CC50: > 100 µM
[3]
  GI50: 12.6 µM
  TGI: > 100 µM
  CC50: > 100 µM
[5]
  GI50: 0.63 µM
  TGI: 3.98 µM
  CC50: 79.4 µM

## CC(=O)O[C@H]1C(=O)[C@@]2(C)[C@H]([C@H](OC(=O)c3ccccc3)[C@]3(O)C[C@H](OC(=O)[C@H](O)[C@@H](NC(=O)c4ccccc4)c4ccccc4)C(C)=C1C3(C)C)[C@]1(OC(C)=O)CO[C@@H]1C[C@@H]2O [PACLITAXEL]
[1]
  GI50: 0.003 µM
  TGI: > 100 µM
[2]
  GI50: 0.003 µM
  TGI: 79.4 µM
  CC50: 79.4 µM
[3]
  GI50: 0.004 µM
  TGI: 15.8 µM
  CC50: > 100 µM
[5]
  GI50: 0.004 µM
  TGI: 12.6 µM
  CC50: > 100 µM

## CN(Cc1cnc2nc(N)nc(N)c2n1)c1ccc(C(=O)N[C@@H](CCC(=O)O)C(=O)O)cc1 [METHOTREXATE]
[1]
  GI50: 0.06 µM
  TGI: > 100 µM
[2]
  GI50: 0.04 µM
  TGI: > 100 µM
  CC50: 0.03 µM
[3]
  GI50: 0.03 µM
  TGI: > 100 µM
  CC50: > 100 µM
[5]
  GI50: 0.1 µM
  TGI: > 100 µM
  CC50: > 100 µM
